The values below come from ChEMBL document CHEMBL4325869, “1,2,3,4-Tetrahydroisoquinoline/2H-chromen-2-one conjugates as nanomolar P-glycoprotein inhibitors: Molecular determinants for affinity and selectivity over multidrug resistance associated protein 1” (Eur J Med Chem, 2019).

The target in data set [1] is T1, ATP-dependent translocase ABCB1 (Homo sapiens, UniProt P08183). Briefly: Inhibition of MDR1 (unknown origin) expressed in MDCK cells assessed as reduction in calcein-AM efflux preincubated for 30 mins followed by calcein-AM addition measured after 30 mins by spectrofluorimetric method. Format: cell-based.
For the next data set, the system named is MDCK. Briefly: Cytotoxicity against MDCK cells expressing MDR1 assessed as reduction in cell viability at 10 uM after 72 hrs by MTT assay. It counts as ADME, cell-based, Canis lupus familiaris. As to conditions: dog. The method, boiled down:
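MDCK-MDR1 cells (DMEM high glucose, 10% FBS, 37 °C, 5% CO2) were seeded at 10,000/well. Compound was added at 0.1, 1 and 10 µM the next day. On day 3 the medium was replaced with compound alone, and the 72 h run ended with MTT (0.5 mg/mL, 3 h, 37 °C). Formazan was dissolved in DMSO and read at 570/630 nm. Viability is % of untreated control with solvent controls, from 2-3 independent experiments in triplicate.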

The target of data set [2] is T1, ATP-dependent translocase ABCB1. The data set is described as follows: Inhibition of MDR1 (unknown origin) expressed in MDCK cells assessed as potentiation of doxorubicin-induced cytotoxicity preincubated for 24 hrs followed by doxorubicin addition measured after 72 hrs by MTT assay. Format: cell-based. The method, boiled down: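 MDCK-MDR1 cells were seeded at 10,000/well, and compound was added at 0.1, 1 and 10 µM on day 2. On day 3 the medium was replaced with compound plus 10 µM doxorubicin. The 72 h run ended with MTT (0.5 mg/mL, 3 h, 37 °C) and DMSO solubilization, read at 570/630 nm. Growth is % of drug-free control, compared against doxorubicin alone by one-way ANOVA with Bonferroni post-hoc.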
For orientation: Formazan colour is commonly taken as a measure of viable cells.

T1 sequence (P08183 whole entry): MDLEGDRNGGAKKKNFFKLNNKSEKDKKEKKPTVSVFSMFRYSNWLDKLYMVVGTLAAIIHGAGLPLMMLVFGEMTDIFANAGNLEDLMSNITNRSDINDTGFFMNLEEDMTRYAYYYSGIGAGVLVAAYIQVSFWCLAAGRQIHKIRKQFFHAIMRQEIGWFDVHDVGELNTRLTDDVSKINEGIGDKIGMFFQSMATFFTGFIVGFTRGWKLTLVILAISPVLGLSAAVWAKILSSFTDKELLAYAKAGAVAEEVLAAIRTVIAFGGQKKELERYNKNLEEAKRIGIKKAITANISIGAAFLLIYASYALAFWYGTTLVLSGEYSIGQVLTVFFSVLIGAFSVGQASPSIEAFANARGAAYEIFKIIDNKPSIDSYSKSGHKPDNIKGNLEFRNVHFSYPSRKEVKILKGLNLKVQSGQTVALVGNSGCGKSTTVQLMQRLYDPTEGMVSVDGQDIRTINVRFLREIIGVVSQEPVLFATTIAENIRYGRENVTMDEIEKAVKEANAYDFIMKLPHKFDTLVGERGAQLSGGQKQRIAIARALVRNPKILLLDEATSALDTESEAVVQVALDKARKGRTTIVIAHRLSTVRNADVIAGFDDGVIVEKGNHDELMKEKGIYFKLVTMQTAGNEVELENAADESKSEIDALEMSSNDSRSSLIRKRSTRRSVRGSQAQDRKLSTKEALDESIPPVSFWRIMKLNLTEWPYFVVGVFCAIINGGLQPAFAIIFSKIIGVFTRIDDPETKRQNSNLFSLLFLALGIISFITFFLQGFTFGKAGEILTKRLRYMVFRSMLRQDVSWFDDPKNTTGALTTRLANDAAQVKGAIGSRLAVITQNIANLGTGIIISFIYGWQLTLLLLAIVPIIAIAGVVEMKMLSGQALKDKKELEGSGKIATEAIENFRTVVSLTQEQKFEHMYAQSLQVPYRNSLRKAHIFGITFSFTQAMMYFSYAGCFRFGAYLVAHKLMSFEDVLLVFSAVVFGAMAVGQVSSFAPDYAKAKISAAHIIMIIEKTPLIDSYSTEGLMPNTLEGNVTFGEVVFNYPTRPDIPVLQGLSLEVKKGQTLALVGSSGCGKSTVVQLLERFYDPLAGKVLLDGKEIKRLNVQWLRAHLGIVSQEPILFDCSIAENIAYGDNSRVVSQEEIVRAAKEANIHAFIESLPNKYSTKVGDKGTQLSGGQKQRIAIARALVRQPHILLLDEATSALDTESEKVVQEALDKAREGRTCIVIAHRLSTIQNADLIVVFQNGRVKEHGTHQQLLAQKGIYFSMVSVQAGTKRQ

Broadly, the IC50 is the concentration needed to halve the response being measured. As to `COc1cc2c(cc1OC)CN(CC/C=C1\CCCc3c(OC)cccc31)CC2`, in data set [1], the IC50 is 1200 nM. For `Cc1c(C)c2ccc(OCCN3CCc4ccccc4C3)cc2oc1=O`, the IC50 in data set [1] is 15000 nM. Same read-out and setting: as for `COc1cc2c(cc1OC)CN(CCOc1ccc3c(C)c(C)c(=O)oc3c1)CC2`, the figure is 380 nM; as for `COc1cc2c(cc1OC)CN(Cc1ccc(COc3ccc4c(C)c(C)c(=O)oc4c3)cc1)CC2`, 190 nM; as for `COc1cc2c(cc1OC)CN(CCCCOc1ccc3cc(-c4ccccc4)c(=O)oc3c1)CC2`, 410 nM. For `COc1cc2c(cc1OC)CN(CCCCCOc1ccc3c(c1)oc(=O)c1ccccc13)CC2`, the IC50 in data set [1] was 330 nM. Consider `COc1cc2c(cc1OC)CN(CCc1ccc(COc3ccc4c(C)c(C)c(=O)oc4c3)cc1)CC2`, for which the Activity entry in the data set on MDCK is given as “Non-Toxic”. Further, in data set [1], the IC50 is 190 nM. For the same compound, the “inhibition (INH)” value in data set [2] is listed as “Dose-dependent effect”. Turning to `COc1cc2c(cc1OC)CN(CCCCCCOc1ccc3c(C)c(C)c(=O)oc3c1)CC2`, the half-inhibitory concentration (IC50) in data set [1] is 220 nM. With `COc1cc2c(cc1OC)CN(CCCCCOc1ccc3c(C)c(Cl)c(=O)oc3c1)CC2`, in data set [1], the IC50 was 460 nM. Take `COc1cc2c(cc1OC)CN(Cc1cccc(COc3ccc4c(C)c(C)c(=O)oc4c3)c1)CC2`: the IC50 in data set [1] was 160 nM. On to `COc1cc2c(cc1OC)CN(CCCCCOc1ccc3c(C)c(Br)c(=O)oc3c1)CC2`, for which the Activity result in the data set with MDCK is “Non-Toxic”. The IC50 in data set [1] was 280 nM. In data set [2], the “inhibition (INH)” value is listed as “Dose-dependent effect”.

In the case of `Cc1c(C)c2ccc(OCCCCN3CCc4ccccc4C3)cc2oc1=O`, in data set [1], the IC50 is 910 nM.

On to `COc1cc2c(cc1OC)CN(CCCCOc1ccc3c(C)c(C)c(=O)oc3c1)CC2`, for which the half-inhibitory concentration (IC50) in data set [1] was 150 nM. For `Cc1c(C)c2ccc(OCCCCCN3CCc4ccccc4C3)cc2oc1=O`, the Activity entry in the data set with MDCK is “Non-Toxic”. In data set [1], the IC50 is 550 nM. In data set [2], the “inhibition (INH)” value is “Dose-dependent effect”. For the compound `COc1cc2c(cc1OC)CN(Cc1ccccc1COc1ccc3c(C)c(C)c(=O)oc3c1)CC2`, in data set [1], the IC50 is 160 nM. Consider `COc1cc2c(cc1OC)CN(Cc1cccc(COc3ccc4ccc(=O)oc4c3)c1)CC2`, for which the half-maximal inhibitory concentration (IC50) in data set [1] is 770 nM.

With `COc1cc2c(cc1OC)CN(C/C=C/COc1ccc3c(C)c(C)c(=O)oc3c1)CC2`, in data set [1], the IC50 was 1000 nM. For the compound `COc1cc2c(cc1OC)CN(CCCCOc1ccc3c(C)c(Cl)c(=O)oc3c1)CC2`, the IC50 in data set [1] was 560 nM.

In the case of `COc1cc2c(cc1OC)CN(CCCCCOc1ccc3cc(-c4ccccc4)c(=O)oc3c1)CC2`, the Activity result with MDCK is “Non-Toxic”. In addition, in data set [1], the IC50 was 390 nM. Moreover, the “inhibition (INH)” value in data set [2] is “Dose-dependent effect”.

For `COc1cc2c(cc1OC)CN(CCCOc1ccc3c(C)c(C)c(=O)oc3c1)CC2`, the IC50 in data set [1] is 190 nM. Turning to `COc1cc2c(cc1OC)CN(CCCCCOc1ccc3c(C)c(-c4ccccc4)c(=O)oc3c1)CC2`, the Activity entry with MDCK is “Non-Toxic”. In addition, the half-inhibitory concentration (IC50) in data set [1] is 220 nM. Also, in data set [2], the “inhibition (INH)” value is “Dose-dependent effect”. As to `Cc1c(C)c2ccc(OCCCN3CCc4ccccc4C3)cc2oc1=O`, the IC50 in data set [1] was 2700 nM. On to `COc1cc2c(cc1OC)CN(CCCCCOc1ccc3c(C)c(C)c(=O)oc3c1)CC2`, for which, in the data set on MDCK, the Activity entry is “Non-Toxic”. Moreover, the IC50 in data set [1] is 70 nM. In addition, the “inhibition (INH)” value in data set [2] was “Dose-dependent effect”.
